In ChEMBL document CHEMBL2029270, “Irreversible inhibition of epidermal growth factor receptor activity by 3-aminopropanamides” (J Med Chem, 2012):
Activity calls are given as the source filed them. No cut-off for these calls is given here.

Tests used:
NCI-H1975 [1] = assay: Antiproliferative activity against gefitinib-resistant human NCI-H1975 cells expressing EGFR T790M mutant after 3 days by MTT assay; type: functional, cell-based; settings: NCI-H1975, 72 h
[2] = biological target: T1, Epidermal growth factor receptor (Homo sapiens, UniProt P00533); assay: Inhibition of human recombinant EGFR using Ulight-CAGAGAIETDKEYYTVKD as substrate after 15 mins by time-resolved fluorimetric analysis
[3] = biological target: T1, Epidermal growth factor receptor; settings: A549, at 1 µM
[4] = biological target: T1, Epidermal growth factor receptor; settings: A549, at 1 µM; remark: listed apart in the source
NCI-H1975 [5] = assay: Ratio of gefitinib IC50 to compound IC50 for human NCI-H1975 cells; type: functional
[6] = Chemical stability of the compound in 0.01 M PBS buffer assessed as compound remaining at 1 uM after 24 hrs at pH 7.4; type: physicochemical; settings: read-out: Stability
Outline: (§1)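 Buffer stability at pH 7.4 or pH 9.0, compound at 1 μM, 37 °C for 24 h; percentage of parent left measured by LC−UV and LC−ESI-MS, mean ± SD, n = 3.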

[7] = Chemical stability of the compound in 0.01 M borate buffer assessed as compound remaining at 1 uM after 24 hrs at pH 9; type: physicochemical; settings: read-out: Stability; outline: as §1
[8] = Metabolic stability in rat plasma assessed as compound remaining at 1 uM after 24 hrs; type: ADME, cell-free; settings: read-out: Stability
Outline: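 Incubation of compound (1 μM) in 80% (v/v) rat plasma at 37 °C for 24 h; parent remaining determined by LC−UV and LC−ESI-MS, mean ± SD, n = 3.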

[9] = Chemical stability of the compound assessed as compound remaining at 1 uM after 1 hr at pH 7.4 in the presence of DTT; type: physicochemical; settings: buffer, read-out: Stability
Outline: (§2)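 Test compound (1 μM) in PBS pH 7.4 with freshly prepared thiol (DTT, GSH, NAC or cysteamine, 2 mM), incubated 1 h at 37 °C; parent remaining quantified by LC−UV and LC−ESI-MS, mean ± SD, n = 3.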

[10] = Chemical stability of the compound assessed as compound remaining at 1 uM after 1 hr at pH 7.4 in the presence of GSH; type: physicochemical; settings: buffer, read-out: Stability; outline: as §2
[11] = Chemical stability of the compound assessed as compound remaining at 1 uM after 1 hr at pH 7.4 in the presence of NAC; type: physicochemical; settings: buffer, read-out: Stability; outline: as §2
[12] = Chemical stability of the compound assessed as compound remaining at 1 uM after 1 hr at pH 7.4 in the presence of cysteamine; type: physicochemical; settings: buffer, read-out: Stability; outline: as §2
[13] = biological target: T2, Receptor tyrosine-protein kinase erbB-2 (Homo sapiens, UniProt P04626); assay: Inhibition of ErbB2 up to 10 uM by time-resolved fluorometry
[14] = Drug degradation of the compound assessed as thiol-conjugate formation at 1 uM up to 24 hrs at pH 7.4 in the presence of DTT; type: physicochemical; settings: buffer, pH 7.4, 24 h
Outline: (§3)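 Conjugate formation checked by HPLC−UV and HPLC−ESI-MS after adding freshly prepared thiol (2 mM; cysteamine, NAC, DTT or reduced GSH) to PBS pH 7.4 holding compound at 1 μM, 37 °C; sampled up to 24 h.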

[15] = Drug degradation of the compound assessed as thiol-conjugate formation at 1 uM up to 24 hrs at pH 7.4 in the presence of GSH; type: physicochemical; settings: buffer, pH 7.4, 24 h; outline: as §3
[16] = Drug degradation of the compound assessed as thiol-conjugate formation at 1 uM up to 24 hrs at pH 7.4 in the presence of NAC; type: physicochemical; settings: buffer, pH 7.4, 24 h; outline: as §3
[17] = Drug degradation of the compound assessed as thiol-conjugate formation at 1 uM up to 24 hrs at pH 7.4 in the presence of cysteamine; type: physicochemical; settings: buffer, pH 7.4, 24 h; outline: as §3
A549 [18] = assay: Drug uptake in human A549 cells at 1 uM after 1 hr by LC-MS analysis; type: ADME, cell-based; settings: a549, 1 h
Outline: (§4)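 A549 cells plated 24 h, then exposed 1 h at 37 °C to 1 μM compound (0.1% DMSO final), assayed immediately or 8 h after three washes with fresh medium. Ethanol extraction at 4 °C, extract dried, redissolved, quantified by LC−MS against 50 nM–5 μM calibration (LOQ 50 nM, LOD 20 nM).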

A549 [19] = assay: Drug uptake in human A549 cells at 1 uM incubated for 1 hr measured 8 hrs post-wash out by LC-MS analysis; type: ADME, cell-based; settings: a549, 1 h; outline: as §4
A549 [20] = assay: Prodrug conversion in human A549 cell lysate assessed as N-(4-(3-bromophenylamino)quinazolin-6-yl)acrylamide level at 10 uM after 1 hr by HPLC-HRMS analysis; type: ADME, cell-based; settings: a549, 1 h
Outline: (§5)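 A549 cells grown 2 days, lysed by freeze/thaw; lysate pre-spiked with 2 mM cysteine, compound added from fresh DMSO stock to 10 μM final, 37 °C. Aliquots at 0, 1 and 4 h quenched with double volume acetonitrile, centrifuged, analysed by LC−HRMS in positive ion mode.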

A549 [21] = assay: Drug metabolism in human A549 cell lysate assessed as N-(4-(3-bromophenylamino)quinazolin-6-yl)acrylamide-cysteine adduct level at 10 uM after 1 hr by HPLC-HRMS analysis; type: ADME, cell-based; settings: a549, 1 h; outline: as §5
[22] = biological target: T2, Receptor tyrosine-protein kinase erbB-2; assay: Inhibition of ErbB2 by time-resolved fluorometry
[23] = tested on: Epidermal growth factor receptor (Homo sapiens), P00533 [T790M]; assay: (§6) Inhibition of EGFR T790M mutant autophosphorylation in human NCI-H1975 cells after 1 hr by Western blot analysis; type: cell-based
[24] = biological target: Epidermal growth factor receptor (Homo sapiens, UniProt P00533, T790M); assay: as §6; type: cell-based
Chain of Epidermal growth factor receptor (Homo sapiens, UniProt P00533, T790M) (P00533 whole entry T790M): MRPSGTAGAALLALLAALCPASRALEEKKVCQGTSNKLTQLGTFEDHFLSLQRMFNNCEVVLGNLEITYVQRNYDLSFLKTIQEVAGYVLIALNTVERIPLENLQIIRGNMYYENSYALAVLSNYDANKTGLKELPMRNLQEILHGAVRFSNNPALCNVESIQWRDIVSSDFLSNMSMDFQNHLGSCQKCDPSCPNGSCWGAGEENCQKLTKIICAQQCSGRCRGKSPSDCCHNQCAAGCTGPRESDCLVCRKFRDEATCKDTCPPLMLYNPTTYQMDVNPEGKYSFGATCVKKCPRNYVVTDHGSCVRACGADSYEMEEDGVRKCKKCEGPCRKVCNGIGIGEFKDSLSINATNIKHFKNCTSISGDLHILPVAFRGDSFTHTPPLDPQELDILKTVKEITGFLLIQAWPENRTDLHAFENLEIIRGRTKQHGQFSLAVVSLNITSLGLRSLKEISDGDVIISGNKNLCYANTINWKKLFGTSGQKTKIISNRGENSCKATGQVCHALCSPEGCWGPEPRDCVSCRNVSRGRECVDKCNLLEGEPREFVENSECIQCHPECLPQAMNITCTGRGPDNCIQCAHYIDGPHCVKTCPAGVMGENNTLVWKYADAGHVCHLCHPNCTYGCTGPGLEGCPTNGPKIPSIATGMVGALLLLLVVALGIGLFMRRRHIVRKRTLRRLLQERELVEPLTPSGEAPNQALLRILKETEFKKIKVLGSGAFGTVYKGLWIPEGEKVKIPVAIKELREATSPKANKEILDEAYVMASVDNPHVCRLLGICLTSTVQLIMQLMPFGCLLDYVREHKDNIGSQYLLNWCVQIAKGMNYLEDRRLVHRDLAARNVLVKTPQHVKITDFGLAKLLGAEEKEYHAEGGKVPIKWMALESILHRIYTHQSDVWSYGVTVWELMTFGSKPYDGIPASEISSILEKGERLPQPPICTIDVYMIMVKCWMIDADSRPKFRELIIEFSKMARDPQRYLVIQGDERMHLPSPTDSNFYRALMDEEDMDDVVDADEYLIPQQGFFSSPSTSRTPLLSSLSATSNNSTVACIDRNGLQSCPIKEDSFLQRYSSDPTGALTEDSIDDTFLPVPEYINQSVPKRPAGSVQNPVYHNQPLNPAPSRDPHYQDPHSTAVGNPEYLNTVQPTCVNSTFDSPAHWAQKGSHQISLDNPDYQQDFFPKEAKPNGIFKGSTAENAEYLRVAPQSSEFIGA

T2 sequence (P04626 whole entry): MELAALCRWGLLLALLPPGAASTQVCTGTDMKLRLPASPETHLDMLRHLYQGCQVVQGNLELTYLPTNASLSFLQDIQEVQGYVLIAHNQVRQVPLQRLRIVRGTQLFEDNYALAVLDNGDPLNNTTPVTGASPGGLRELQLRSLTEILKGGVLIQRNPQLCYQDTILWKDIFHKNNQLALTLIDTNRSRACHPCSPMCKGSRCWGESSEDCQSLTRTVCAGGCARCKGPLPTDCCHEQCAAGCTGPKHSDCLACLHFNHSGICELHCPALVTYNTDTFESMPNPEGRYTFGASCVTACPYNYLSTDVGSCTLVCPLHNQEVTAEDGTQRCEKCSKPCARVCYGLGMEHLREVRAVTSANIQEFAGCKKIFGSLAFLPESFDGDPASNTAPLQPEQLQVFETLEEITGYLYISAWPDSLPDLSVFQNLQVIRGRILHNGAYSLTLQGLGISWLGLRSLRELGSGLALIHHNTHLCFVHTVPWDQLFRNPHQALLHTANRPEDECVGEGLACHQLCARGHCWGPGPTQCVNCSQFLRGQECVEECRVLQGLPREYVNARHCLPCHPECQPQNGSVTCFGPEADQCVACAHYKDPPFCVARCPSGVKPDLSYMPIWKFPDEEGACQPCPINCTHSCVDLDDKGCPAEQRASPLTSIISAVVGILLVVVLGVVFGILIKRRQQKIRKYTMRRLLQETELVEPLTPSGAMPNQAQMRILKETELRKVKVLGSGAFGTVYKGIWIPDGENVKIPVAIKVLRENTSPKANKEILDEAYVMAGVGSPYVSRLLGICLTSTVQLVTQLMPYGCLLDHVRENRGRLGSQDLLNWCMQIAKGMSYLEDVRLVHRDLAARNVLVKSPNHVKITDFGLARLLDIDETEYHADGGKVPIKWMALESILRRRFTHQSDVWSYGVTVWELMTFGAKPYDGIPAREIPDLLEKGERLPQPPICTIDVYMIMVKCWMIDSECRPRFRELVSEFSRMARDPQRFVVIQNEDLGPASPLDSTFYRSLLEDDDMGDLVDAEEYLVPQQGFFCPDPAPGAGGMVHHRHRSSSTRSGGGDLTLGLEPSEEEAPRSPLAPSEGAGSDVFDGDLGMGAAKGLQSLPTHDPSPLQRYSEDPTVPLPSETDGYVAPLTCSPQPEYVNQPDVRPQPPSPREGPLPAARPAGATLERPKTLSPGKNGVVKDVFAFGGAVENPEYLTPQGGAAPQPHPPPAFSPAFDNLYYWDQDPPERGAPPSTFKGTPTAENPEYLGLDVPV
T1 sequence (P00533 whole entry): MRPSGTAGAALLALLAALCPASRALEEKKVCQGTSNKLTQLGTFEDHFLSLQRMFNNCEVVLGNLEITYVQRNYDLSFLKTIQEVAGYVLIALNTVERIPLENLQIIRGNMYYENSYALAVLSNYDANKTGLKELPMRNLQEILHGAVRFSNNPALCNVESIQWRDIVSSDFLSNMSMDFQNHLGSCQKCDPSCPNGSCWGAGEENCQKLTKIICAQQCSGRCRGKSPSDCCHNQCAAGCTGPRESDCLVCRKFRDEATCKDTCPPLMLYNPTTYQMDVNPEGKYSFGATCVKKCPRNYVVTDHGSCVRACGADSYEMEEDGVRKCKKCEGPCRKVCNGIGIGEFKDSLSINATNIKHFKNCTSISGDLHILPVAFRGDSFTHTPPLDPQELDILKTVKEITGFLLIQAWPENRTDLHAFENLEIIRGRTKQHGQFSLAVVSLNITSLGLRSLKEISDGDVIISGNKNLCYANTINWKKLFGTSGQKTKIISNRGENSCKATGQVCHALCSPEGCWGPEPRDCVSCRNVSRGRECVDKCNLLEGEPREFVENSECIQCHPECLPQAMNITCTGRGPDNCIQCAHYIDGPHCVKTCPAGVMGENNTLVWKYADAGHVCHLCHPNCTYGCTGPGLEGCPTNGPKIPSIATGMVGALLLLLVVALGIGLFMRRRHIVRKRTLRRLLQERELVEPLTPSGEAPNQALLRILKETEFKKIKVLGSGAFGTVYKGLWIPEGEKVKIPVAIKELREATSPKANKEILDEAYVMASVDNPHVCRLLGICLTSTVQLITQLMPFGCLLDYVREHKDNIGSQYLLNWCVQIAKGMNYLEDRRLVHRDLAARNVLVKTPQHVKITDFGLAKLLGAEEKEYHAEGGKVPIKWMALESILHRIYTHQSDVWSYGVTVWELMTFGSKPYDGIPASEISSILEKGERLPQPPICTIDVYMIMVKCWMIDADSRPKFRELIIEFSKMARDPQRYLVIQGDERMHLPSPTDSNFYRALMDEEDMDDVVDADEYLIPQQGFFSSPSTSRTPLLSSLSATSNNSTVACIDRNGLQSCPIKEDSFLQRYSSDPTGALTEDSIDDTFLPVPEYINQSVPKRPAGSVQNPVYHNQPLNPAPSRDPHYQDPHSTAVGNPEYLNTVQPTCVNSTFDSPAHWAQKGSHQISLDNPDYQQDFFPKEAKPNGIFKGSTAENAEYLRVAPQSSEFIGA
Chain of Epidermal growth factor receptor (Homo sapiens), P00533 [T790M] (P00533 whole entry T790M): as the sequence (P00533 whole entry T790M) above

Structure (SMILES) | IC50 (NCI-H1975 [1]) [nM] | IC50 [2] [nM] | inhibition [3] [%] | inhibition [4] [%] | other results
CCOc1cc2ncc(C#N)c(Nc3ccc(F)c(Cl)c3)c2cc1NC(=O)CCN1CCCCC1 | 2730 | 2.21 | 82 | 92 | 
C=CC(=O)Nc1cc2c(Nc3ccc(F)c(Cl)c3)c(C#N)cnc2cc1OCC | 3570 | 1.46 | 33 | 92 | 
CCOc1cc2ncnc(Nc3ccc(F)c(Cl)c3)c2cc1NC(=O)CCN1CCOCC1 | 2110 | 0.29 | 97 | 97 | Ratio IC50 (NCI-H1975 [5]): 3
O=C(CCN1CCOCC1)Nc1ccc2ncnc(Nc3cccc(Br)c3)c2c1 | > 20000 | 0.51 | 91 | 98 | 
CN(C)CCC(=O)Nc1ccc2ncnc(Nc3cccc(Br)c3)c2c1 |  |  |  |  | remaining at 24 h, 1 µM [6]: 97.5%; remaining at 24 h, 1 µM [7]: 77%; remaining at 24 h, 1 µM [8]: 98.7%; remaining at 1 h, 1 µM [9]: 99.2%; remaining at 1 h, 1 µM [10]: 101%; remaining at 1 h, 1 µM [11]: 100%; remaining at 1 h, 1 µM [12]: 100%; inhibition [13]: inactive; Drug degradation [14]: Not Active; Drug degradation [15]: Not Active; Drug degradation [16]: Not Active; Drug degradation [17]: Not Active; Drug uptake (A549 [18]): 0.05 nmol/mg; Drug uptake (A549 [19]): Not Active; Drug metabolism (A549 [20]): Active; Drug metabolism (A549 [21]): Active
CN(C)CCC(=O)N(C)c1ccc2ncnc(Nc3cccc(Br)c3)c2c1 | 13600 | 17.4 | 10 | 47 | 
CCOc1cc2ncnc(Nc3ccc(F)c(Cl)c3)c2cc1NC(=O)CCN1CCCCC1 | 1610 | 0.51 | 92 | 98 | Ratio IC50 (NCI-H1975 [5]): 3
C=CC(=O)Nc1cc2c(Nc3ccc(F)c(Cl)c3)ncnc2cc1OCC | 1620 | 0.18 | 99 | 96 | 
CCOc1cc2ncnc(Nc3ccc(F)c(Cl)c3)c2cc1NC(=O)CCN(C)C | 2210 | 0.27 | 100 | 98 | Ratio IC50 (NCI-H1975 [5]): 3
O=C(CCN1CCCCC1)Nc1ccc2ncnc(Nc3cccc(Br)c3)c2c1 | 6670 | 0.27 | 93 | 95 | 
C=CC(=O)Nc1ccc2ncnc(Nc3cccc(Br)c3)c2c1 |  |  |  |  | remaining at 24 h, 1 µM [6]: 102%; remaining at 24 h, 1 µM [7]: 105%; remaining at 24 h, 1 µM [8]: 21.8%; remaining at 1 h, 1 µM [9]: 100%; remaining at 1 h, 1 µM [10]: 63.8%; remaining at 1 h, 1 µM [11]: 85.6%; remaining at 1 h, 1 µM [12]: 20.1%; Drug degradation [15]: Active; Drug degradation [16]: Active; Drug degradation [17]: Active; Drug uptake (A549 [18]): Not Active; Drug uptake (A549 [19]): Not Active
CCOc1cc2ncc(C#N)c(Nc3ccc(F)c(Cl)c3)c2cc1NC(=O)CCN1CCOCC1 | 3930 | 2.02 | 48 | 86 | 
CCOc1cc2ncc(C#N)c(Nc3ccc(OCc4ccccn4)c(Cl)c3)c2cc1NC(=O)CCN1CCOCC1 | 2760 | 37.5 | 39 | 48 | 
CCOc1cc2ncc(C#N)c(Nc3ccc(OCc4ccccn4)c(Cl)c3)c2cc1NC(=O)CCN(C)C | 2030 | 12.5 | 59 | 61 | IC50 [22]: 970 nM
CCOc1cc2ncc(C#N)c(Nc3ccc(F)c(Cl)c3)c2cc1NC(=O)CCN(C)C | 2370 | 0.68 | 67 | 88 | 
Nc1ccc2ncnc(Nc3cccc(Br)c3)c2c1 |  |  |  |  | Drug uptake (A549 [18]): 0.105 nmol/mg; Drug uptake (A549 [19]): Not Active
CCOc1cc2ncc(C#N)c(Nc3ccc(OCc4ccccn4)c(Cl)c3)c2cc1NC(=O)CCN1CCCCC1 | 710 | 24.8 | 58 | 71 | inhibition [23]: Dose-dependent effect; IC50 [24]: 150 nM; IC50 [22]: 980 nM; Ratio IC50 (NCI-H1975 [5]): 11
